According to ChEMBL document CHEMBL1132958, “Design of monocyclic (1-3) and dicyclic (1-3/4-10) gonadotropin releasing hormone (GnRH) antagonists” (J Med Chem, 2000):
The source made the active and inactive calls. The rule behind the calls is not given here.

Each compound was assayed against T1, Gonadotropin-releasing hormone receptor (Rattus norvegicus, UniProt P30969) (assay: Competitive radioligand binding assay for rat Gonadotropin-releasing hormone receptor cells stably transfected in human HEK293).
T1 sequence (P30969 whole entry): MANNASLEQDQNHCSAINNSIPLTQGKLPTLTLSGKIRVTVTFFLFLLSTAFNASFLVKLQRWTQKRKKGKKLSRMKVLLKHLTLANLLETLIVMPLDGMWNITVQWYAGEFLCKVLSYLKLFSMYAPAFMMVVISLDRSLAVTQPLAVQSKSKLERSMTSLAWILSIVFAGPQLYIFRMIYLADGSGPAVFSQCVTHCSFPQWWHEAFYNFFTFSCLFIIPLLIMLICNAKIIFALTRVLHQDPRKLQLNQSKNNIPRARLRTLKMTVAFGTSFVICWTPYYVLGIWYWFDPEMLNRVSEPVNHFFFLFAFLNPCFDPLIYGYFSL
Method in brief: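 Membranes from HEK-293 cells stably expressing rat GnRH receptor (5% sucrose homogenate; nuclei removed at 3000g, membranes pelleted at 20000g, 4 °C), 7 µg protein in 10 mM Hepes pH 7.5, 150 mM NaCl, 0.1% BSA. Competitor at varying concentrations vs des-Gly10-[125I-Tyr5,DAla6,NMeLeu7,Pro9-NHEt]GnRH (~100 000 cpm), 90 min; PEI-coated GF/C filtration, PBS wash, γ counting. Ki by nonlinear least-squares fit; ≥3 independent experiments, mean ± SEM.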
In the case of `CC(=O)N[C@@H]1CC(=O)NCCCC[C@H](C(=O)N[C@@H](CO)C(=O)N[C@@H](Cc2ccc(O)cc2)C(=O)N[C@H](Cc2ccc3ccccc3c2)C(=O)N[C@@H](CC(C)C)C(=O)N[C@@H](CCCN=C(N)N)C(=O)N2CCC[C@H]2C(=O)N[C@H](C)C(N)=O)NC(=O)[C@@H](Cc2ccc(Cl)cc2)NC1=O`, the Ki is reported as 0.82 nM.
For `CC(=O)N[C@@H]1CC(=O)NCC(=O)NCCCC[C@H](C(=O)N[C@@H](CO)C(=O)N[C@@H](Cc2ccc(O)cc2)C(=O)N[C@H](Cc2ccc3ccccc3c2)C(=O)N[C@@H](CC(C)C)C(=O)N[C@@H](CCCN=C(N)N)C(=O)N2CCC[C@H]2C(=O)N[C@H](C)C(N)=O)NC(=O)[C@@H](Cc2ccc(Cl)cc2)NC1=O`, the Ki was 0.14 nM.
`CC(=O)N[C@@H]1CC(=O)NCCC(=O)NCC[C@H](C(=O)N[C@@H](CO)C(=O)N[C@@H](Cc2ccc(O)cc2)C(=O)N[C@H](Cc2ccc3ccccc3c2)C(=O)N[C@@H](CC(C)C)C(=O)N[C@@H](CCCN=C(N)N)C(=O)N2CCC[C@H]2C(=O)N[C@H](C)C(N)=O)NC(=O)[C@@H](Cc2ccc(Cl)cc2)NC1=O` showed a Ki of 0.32 nM.
For `CC(=O)N[C@@H]1CC(=O)NCC(=O)NCC[C@H](C(=O)N[C@@H](CO)C(=O)N[C@@H](Cc2ccc(O)cc2)C(=O)N[C@H](Cc2ccc3ccccc3c2)C(=O)N[C@@H](CC(C)C)C(=O)N[C@@H](CCCN=C(N)N)C(=O)N2CCC[C@H]2C(=O)N[C@H](C)C(N)=O)NC(=O)[C@@H](Cc2ccc(Cl)cc2)NC1=O`, the Ki was 0.7 nM.
With `CC(=O)N[C@@H]1CC(=O)NCCCC(=O)NC[C@H](C(=O)N[C@@H](CO)C(=O)N[C@@H](Cc2ccc(O)cc2)C(=O)N[C@H](Cc2ccc3ccccc3c2)C(=O)N[C@@H](CC(C)C)C(=O)N[C@@H](CCCN=C(N)N)C(=O)N2CCC[C@H]2C(=O)N[C@H](C)C(N)=O)NC(=O)[C@@H](Cc2ccc(Cl)cc2)NC1=O` the Ki was 0.18 nM.
`CC(=O)N[C@@H]1CCC(=O)NCC(=O)NCC[C@H](C(=O)N[C@@H](CO)C(=O)N[C@@H](Cc2ccc(O)cc2)C(=O)N[C@H](Cc2ccc3ccccc3c2)C(=O)N[C@@H](CC(C)C)C(=O)N[C@@H](CCCN=C(N)N)C(=O)N2CCC[C@H]2C(=O)N[C@H](C)C(N)=O)NC(=O)[C@@H](Cc2ccc(Cl)cc2)NC1=O` was tested, and the Ki was 20.3 nM.
`CC(=O)N[C@@H]1CCC(=O)NCC(=O)NCCCC[C@H](C(=O)N[C@@H](CO)C(=O)N[C@@H](Cc2ccc(O)cc2)C(=O)N[C@H](Cc2ccc3ccccc3c2)C(=O)N[C@@H](CC(C)C)C(=O)N[C@@H](CCCN=C(N)N)C(=O)N2CCC[C@H]2C(=O)N[C@H](C)C(N)=O)NC(=O)[C@@H](Cc2ccc(Cl)cc2)NC1=O` showed a Ki of 1.5 nM.
Work on `CC(=O)N[C@@H]1CC(=O)NCCC(=O)NC[C@H](C(=O)N[C@@H](CO)C(=O)N[C@@H](Cc2ccc(O)cc2)C(=O)N[C@H](Cc2ccc3ccccc3c2)C(=O)N[C@@H](CC(C)C)C(=O)N[C@@H](CCCN=C(N)N)C(=O)N2CCC[C@H]2C(=O)N[C@H](C)C(N)=O)NC(=O)[C@@H](Cc2ccc(Cl)cc2)NC1=O` yielded a Ki of 0.35 nM.
For `CC(=O)N[C@@H]1CCC(=O)NCCC(=O)NCCCC[C@H](C(=O)N[C@@H](CO)C(=O)N[C@@H](Cc2ccc(O)cc2)C(=O)N[C@H](Cc2ccc3ccccc3c2)C(=O)N[C@@H](CC(C)C)C(=O)N[C@@H](CCCN=C(N)N)C(=O)N2CCC[C@H]2C(=O)N[C@H](C)C(N)=O)NC(=O)[C@@H](Cc2ccc(Cl)cc2)NC1=O`, the Ki was 2.2 nM.
In the case of `CC(=O)N[C@H]1CC(=O)NC[C@@H](C(=O)N[C@@H](CO)C(=O)N[C@@H](Cc2ccc(O)cc2)C(=O)N[C@H](Cc2ccc3ccccc3c2)C(=O)N[C@@H](CC(C)C)C(=O)N[C@@H](CCCN=C(N)N)C(=O)N2CCC[C@H]2C(=O)N[C@H](C)C(N)=O)NC(=O)[C@@H](Cc2ccc(Cl)cc2)NC1=O`, the Ki is reported as 31 nM.
`CC(=O)N[C@@H]1CC(=O)N[C@H](C)C(=O)NCCC[C@H](C(=O)N[C@@H](CO)C(=O)N[C@@H](Cc2ccc(O)cc2)C(=O)N[C@H](Cc2ccc3ccccc3c2)C(=O)N[C@@H](CC(C)C)C(=O)N[C@@H](CCCN=C(N)N)C(=O)N2CCC[C@H]2C(=O)N[C@H](C)C(N)=O)NC(=O)[C@@H](Cc2ccc(Cl)cc2)NC1=O` showed a Ki of 2.4 nM.
Work on `CC(=O)N[C@@H]1CC(=O)NCCCC[C@H](C(=O)N[C@H]2CC(=O)NC[C@@H](C(N)=O)NC(=O)[C@@H]3CCCN3C(=O)[C@H](CCCN=C(N)N)NC(=O)[C@H](CC(C)C)NC(=O)[C@@H](Cc3ccc4ccccc4c3)NC(=O)[C@H](Cc3ccc(O)cc3)NC2=O)NC(=O)[C@@H](Cc2ccc(Cl)cc2)NC1=O` yielded a Ki of 1.2 nM.
Work on `CC(=O)N[C@@H]1CCC(=O)NCC(=O)NCCC[C@H](C(=O)N[C@@H](CO)C(=O)N[C@@H](Cc2ccc(O)cc2)C(=O)N[C@H](Cc2ccc3ccccc3c2)C(=O)N[C@@H](CC(C)C)C(=O)N[C@@H](CCCN=C(N)N)C(=O)N2CCC[C@H]2C(=O)N[C@H](C)C(N)=O)NC(=O)[C@@H](Cc2ccc(Cl)cc2)NC1=O` yielded a Ki of 4.2 nM.
`CC(=O)N[C@@H]1CC(=O)NCCC[C@H](C(=O)N[C@@H](CO)C(=O)N[C@@H](Cc2ccc(O)cc2)C(=O)N[C@H](Cc2ccc3ccccc3c2)C(=O)N[C@@H](CC(C)C)C(=O)N[C@@H](CCCN=C(N)N)C(=O)N2CCC[C@H]2C(=O)N[C@H](C)C(N)=O)NC(=O)[C@@H](Cc2ccc(Cl)cc2)NC1=O` was tested, and the Ki was 1.6 nM.
`CC(=O)N[C@@H]1CC(=O)N[C@@H](C)C(=O)NCCC[C@H](C(=O)N[C@@H](CO)C(=O)N[C@@H](Cc2ccc(O)cc2)C(=O)N[C@H](CCCN=C(N)N)C(=O)N[C@@H](CC(C)C)C(=O)N[C@@H](CCCN=C(N)N)C(=O)N2CCC[C@H]2C(=O)N[C@H](C)C(N)=O)NC(=O)[C@@H](Cc2ccc(Cl)cc2)NC1=O` was tested, and the Ki was 350 nM.
`CC(=O)N[C@@H]1CCC(=O)NCCCC[C@H](C(=O)N[C@@H](CO)C(=O)N[C@@H](Cc2ccc(O)cc2)C(=O)N[C@H](Cc2ccc3ccccc3c2)C(=O)N[C@@H](CC(C)C)C(=O)N[C@@H](CCCN=C(N)N)C(=O)N2CCC[C@H]2C(=O)N[C@H](C)C(N)=O)NC(=O)[C@@H](Cc2ccc(Cl)cc2)NC1=O` was tested, and the Ki was 0.47 nM.
For `CC(=O)N[C@@H]1CC(=O)N[C@H](C)C(=O)NCC[C@H](C(=O)N[C@@H](CO)C(=O)N[C@@H](Cc2ccc(O)cc2)C(=O)N[C@H](Cc2ccc3ccccc3c2)C(=O)N[C@@H](CC(C)C)C(=O)N[C@@H](CCCN=C(N)N)C(=O)N2CCC[C@H]2C(=O)N[C@H](C)C(N)=O)NC(=O)[C@@H](Cc2ccc(Cl)cc2)NC1=O`, the Ki was 0.57 nM.
With `CC(=O)N[C@@H]1CC(=O)NCC(=O)NCCC[C@H](C(=O)N[C@@H](CO)C(=O)N[C@@H](Cc2ccc(O)cc2)C(=O)N[C@H](Cc2ccc3ccccc3c2)C(=O)N[C@@H](CC(C)C)C(=O)N[C@@H](CCCN=C(N)N)C(=O)N2CCC[C@H]2C(=O)N[C@H](C)C(N)=O)NC(=O)[C@@H](Cc2ccc(Cl)cc2)NC1=O` the Ki was 0.34 nM.
`CC(=O)N[C@@H]1CNC(=O)C[C@H](C(=O)N[C@@H](CO)C(=O)N[C@@H](Cc2ccc(O)cc2)C(=O)N[C@H](Cc2ccc3ccccc3c2)C(=O)N[C@@H](CC(C)C)C(=O)N[C@@H](CCCN=C(N)N)C(=O)N2CCC[C@H]2C(=O)N[C@H](C)C(N)=O)NC(=O)[C@@H](Cc2ccc(Cl)cc2)NC1=O` was tested, and the Ki was 1.7 nM.
`CC(=O)N[C@@H]1CC(=O)N[C@@H](C)C(=O)NCCC[C@H](C(=O)N[C@@H](CO)C(=O)N[C@@H](Cc2ccc(O)cc2)C(=O)N[C@H](Cc2ccc3ccccc3c2)C(=O)N[C@@H](CC(C)C)C(=O)N[C@@H](CCCN=C(N)N)C(=O)N2CCC[C@H]2C(=O)N[C@H](C)C(N)=O)NC(=O)[C@@H](Cc2ccc(Cl)cc2)NC1=O` showed a Ki of 3.3 nM.
`CC(=O)N[C@@H]1CC(=O)N[C@@H](C)C(=O)NCC[C@H](C(=O)N[C@@H](CO)C(=O)N[C@@H](Cc2ccc(O)cc2)C(=O)N[C@H](Cc2ccc3ccccc3c2)C(=O)N[C@@H](CC(C)C)C(=O)N[C@@H](CCCN=C(N)N)C(=O)N2CCC[C@H]2C(=O)N[C@H](C)C(N)=O)NC(=O)[C@@H](Cc2ccc(Cl)cc2)NC1=O` showed a Ki of 1.8 nM.
`CC(=O)N[C@@H]1CCC(=O)NCCC[C@H](C(=O)N[C@@H](CO)C(=O)N[C@@H](Cc2ccc(O)cc2)C(=O)N[C@H](Cc2ccc3ccccc3c2)C(=O)N[C@@H](CC(C)C)C(=O)N[C@@H](CCCN=C(N)N)C(=O)N2CCC[C@H]2C(=O)N[C@H](C)C(N)=O)NC(=O)[C@@H](Cc2ccc(Cl)cc2)NC1=O` gave a Ki of 5.2 nM.
`CC(=O)N[C@@H]1CCC(=O)NCCCC[C@H](C(=O)N[C@H]2CC(=O)NC[C@@H](C(N)=O)NC(=O)[C@@H]3CCCN3C(=O)[C@@H]3CCCCNC(=O)CC[C@H](NC2=O)C(=O)N[C@H](Cc2ccc4ccccc4c2)C(=O)N[C@@H](CC(C)C)C(=O)N3)NC(=O)[C@@H](Cc2ccc(Cl)cc2)NC1=O` showed a Ki of 4.6 nM.
`CC(=O)N[C@@H]1CC(=O)NCCC(=O)NCCC[C@H](C(=O)N[C@@H](CO)C(=O)N[C@@H](Cc2ccc(O)cc2)C(=O)N[C@H](Cc2ccc3ccccc3c2)C(=O)N[C@@H](CC(C)C)C(=O)N[C@@H](CCCN=C(N)N)C(=O)N2CCC[C@H]2C(=O)N[C@H](C)C(N)=O)NC(=O)[C@@H](Cc2ccc(Cl)cc2)NC1=O` showed a Ki of 0.17 nM.
`CC(=O)N[C@@H]1CCC(=O)NCC[C@H](C(=O)N[C@@H](CO)C(=O)N[C@@H](Cc2ccc(O)cc2)C(=O)N[C@H](Cc2ccc3ccccc3c2)C(=O)N[C@@H](CC(C)C)C(=O)N[C@@H](CCCN=C(N)N)C(=O)N2CCC[C@H]2C(=O)N[C@H](C)C(N)=O)NC(=O)[C@@H](Cc2ccc(Cl)cc2)NC1=O` showed a Ki of 0.31 nM.

The compounds below were run on Rattus norvegicus (assay: Evaluated for number of rats ovulating in an in vivo anti-ovulatory assay at dose (500 microg); 8/8).
Assay type: functional, organism-based
For `CC(=O)N[C@H]1CCC(=O)N[C@@H](C(=O)N[C@@H](CO)C(=O)N[C@@H](Cc2ccc(O)cc2)C(=O)N[C@H](CCCN=C(N)N)C(=O)N[C@H](CC(C)C)C(=O)N[C@@H](CCCN=C(N)N)C(=O)N2CCC[C@H]2C(=O)N[C@H](C)C(N)=O)CCCCNC(=O)[C@@H](Cc2ccc(Cl)cc2)NC1=O`, the Activity was “inactive”.
